Assay results: ChEMBL document CHEMBL1157490, “Imidazopyridines as VLA-4 integrin antagonists” (Bioorg Med Chem Lett, 2008)

Legend:
Cytochrome P450 2C9 = Cytochrome P450 2C9 (Homo sapiens, UniProt P11712); experiment: Inhibition of CYP2C9; type: ADME
[1] = Metabolic stability in rat microsomes assessed as intrinsic clearance at 0.5 uM; type: ADME, Microsome
[2] = Metabolic stability in mouse microsomes assessed as intrinsic clearance at 0.5 uM; type: ADME, Microsome
[3] = Metabolic stability in human microsomes assessed as intrinsic clearance at 0.5 uM; type: ADME, Microsome
Integrin alpha-4/beta-1 = Integrin alpha-4/beta-1 (Homo sapiens, UniProt P05556+P13612); experiment: Inhibition of integrin alpha4beta1 receptor in human whole blood by flow cytometry
Method in brief: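 Human whole blood incubated with 3 mM MnCl2 and streptavidin-FITC, with or without 10 μg/mL biotinylated dimeric hVCAM-mFc. Compound added from tripling dilutions in TBS, 30 min at room temperature with shaking. Red cells lysed, leukocytes pelleted, washed twice in TBS and analysed by flow cytometry for bound VCAM; IC50 derived.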

Cytochrome P450 1A2 = target: T1, Cytochrome P450 1A2 (Homo sapiens, UniProt P05177); experiment: Inhibition of CYP1A2; type: ADME
T1 sequence (P05177 whole entry): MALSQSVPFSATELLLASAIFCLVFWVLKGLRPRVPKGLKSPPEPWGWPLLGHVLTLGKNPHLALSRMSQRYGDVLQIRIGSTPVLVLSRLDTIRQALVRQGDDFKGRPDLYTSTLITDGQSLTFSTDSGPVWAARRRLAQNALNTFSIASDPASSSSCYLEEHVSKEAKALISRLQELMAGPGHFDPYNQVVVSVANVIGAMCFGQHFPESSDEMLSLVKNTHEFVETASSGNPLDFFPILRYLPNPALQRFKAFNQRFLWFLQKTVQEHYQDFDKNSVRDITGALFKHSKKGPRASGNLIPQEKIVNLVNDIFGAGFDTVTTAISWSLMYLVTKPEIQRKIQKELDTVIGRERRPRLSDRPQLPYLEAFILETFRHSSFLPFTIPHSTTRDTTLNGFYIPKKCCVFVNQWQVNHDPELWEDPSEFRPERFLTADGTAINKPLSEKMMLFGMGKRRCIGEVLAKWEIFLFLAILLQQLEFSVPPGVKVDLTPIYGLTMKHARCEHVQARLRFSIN

Cytochrome P450 3A4 = Cytochrome P450 3A4 (Homo sapiens, UniProt P08684); experiment: Inhibition of CYP3A4; type: ADME
Cytochrome P450 2D6 = Cytochrome P450 2D6 (Homo sapiens, UniProt P10635); experiment: Inhibition of CYP2D6; type: ADME
Chain of Cytochrome P450 2D6 (P10635 whole entry): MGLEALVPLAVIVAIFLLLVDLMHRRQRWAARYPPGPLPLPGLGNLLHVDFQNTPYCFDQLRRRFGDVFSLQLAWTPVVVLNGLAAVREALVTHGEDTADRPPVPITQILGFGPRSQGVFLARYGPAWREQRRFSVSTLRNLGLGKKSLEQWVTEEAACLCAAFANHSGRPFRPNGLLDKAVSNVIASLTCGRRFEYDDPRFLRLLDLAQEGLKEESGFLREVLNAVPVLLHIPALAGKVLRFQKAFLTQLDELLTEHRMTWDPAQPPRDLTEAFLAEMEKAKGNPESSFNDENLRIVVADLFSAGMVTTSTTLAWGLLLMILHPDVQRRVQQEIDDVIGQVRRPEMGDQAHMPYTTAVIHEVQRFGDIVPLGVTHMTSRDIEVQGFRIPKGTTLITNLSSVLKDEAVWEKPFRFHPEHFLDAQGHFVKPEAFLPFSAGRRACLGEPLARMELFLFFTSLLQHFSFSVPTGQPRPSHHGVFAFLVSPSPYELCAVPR

Chain of Integrin alpha-4/beta-1 (P05556 whole entry): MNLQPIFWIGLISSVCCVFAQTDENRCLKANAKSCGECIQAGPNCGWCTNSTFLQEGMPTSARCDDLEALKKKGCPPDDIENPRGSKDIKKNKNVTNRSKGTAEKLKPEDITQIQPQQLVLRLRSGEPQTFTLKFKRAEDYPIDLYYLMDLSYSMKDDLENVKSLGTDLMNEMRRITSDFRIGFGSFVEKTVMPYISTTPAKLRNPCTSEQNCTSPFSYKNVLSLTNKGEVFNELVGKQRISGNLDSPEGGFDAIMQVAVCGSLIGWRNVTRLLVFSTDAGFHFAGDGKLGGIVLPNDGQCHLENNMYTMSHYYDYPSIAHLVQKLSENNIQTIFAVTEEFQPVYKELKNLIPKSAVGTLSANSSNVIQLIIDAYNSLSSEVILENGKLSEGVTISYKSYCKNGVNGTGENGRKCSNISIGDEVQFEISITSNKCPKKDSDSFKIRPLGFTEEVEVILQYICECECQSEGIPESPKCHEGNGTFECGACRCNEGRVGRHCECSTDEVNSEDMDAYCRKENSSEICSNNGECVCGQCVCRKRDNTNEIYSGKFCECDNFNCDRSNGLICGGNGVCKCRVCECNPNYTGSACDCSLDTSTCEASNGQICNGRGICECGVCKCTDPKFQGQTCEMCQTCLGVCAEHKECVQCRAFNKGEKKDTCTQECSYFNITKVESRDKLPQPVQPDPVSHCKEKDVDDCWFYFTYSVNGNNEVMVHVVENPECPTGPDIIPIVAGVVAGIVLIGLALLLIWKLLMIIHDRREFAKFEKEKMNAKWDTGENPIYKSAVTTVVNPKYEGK
Chain of Integrin alpha-4/beta-1 (P13612 whole entry): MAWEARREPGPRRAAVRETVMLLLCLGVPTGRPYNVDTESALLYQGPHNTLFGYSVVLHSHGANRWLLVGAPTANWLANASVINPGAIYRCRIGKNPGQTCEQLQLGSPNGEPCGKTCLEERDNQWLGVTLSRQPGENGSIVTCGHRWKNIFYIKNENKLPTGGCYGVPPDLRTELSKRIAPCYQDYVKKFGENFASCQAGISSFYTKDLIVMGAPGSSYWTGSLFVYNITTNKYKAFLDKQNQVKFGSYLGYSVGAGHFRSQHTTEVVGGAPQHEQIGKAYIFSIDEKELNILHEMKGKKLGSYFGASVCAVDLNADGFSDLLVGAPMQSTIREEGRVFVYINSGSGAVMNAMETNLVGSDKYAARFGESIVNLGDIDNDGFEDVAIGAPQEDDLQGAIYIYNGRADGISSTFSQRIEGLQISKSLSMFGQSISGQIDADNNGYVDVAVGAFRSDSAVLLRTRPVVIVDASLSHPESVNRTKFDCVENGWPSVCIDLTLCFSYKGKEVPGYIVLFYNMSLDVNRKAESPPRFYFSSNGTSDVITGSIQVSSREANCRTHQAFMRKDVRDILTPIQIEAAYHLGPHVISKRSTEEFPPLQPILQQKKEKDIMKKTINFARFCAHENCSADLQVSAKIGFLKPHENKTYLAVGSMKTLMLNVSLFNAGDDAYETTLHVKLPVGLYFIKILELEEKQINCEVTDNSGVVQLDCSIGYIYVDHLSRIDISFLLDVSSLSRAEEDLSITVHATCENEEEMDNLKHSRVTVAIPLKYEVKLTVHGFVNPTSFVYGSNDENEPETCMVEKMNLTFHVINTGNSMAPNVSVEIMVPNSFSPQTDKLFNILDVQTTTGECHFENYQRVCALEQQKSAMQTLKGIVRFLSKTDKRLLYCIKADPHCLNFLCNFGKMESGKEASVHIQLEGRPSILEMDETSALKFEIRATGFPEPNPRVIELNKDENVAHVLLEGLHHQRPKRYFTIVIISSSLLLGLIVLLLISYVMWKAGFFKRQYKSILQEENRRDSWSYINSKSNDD
Chain of Cytochrome P450 2C9 (P11712 whole entry): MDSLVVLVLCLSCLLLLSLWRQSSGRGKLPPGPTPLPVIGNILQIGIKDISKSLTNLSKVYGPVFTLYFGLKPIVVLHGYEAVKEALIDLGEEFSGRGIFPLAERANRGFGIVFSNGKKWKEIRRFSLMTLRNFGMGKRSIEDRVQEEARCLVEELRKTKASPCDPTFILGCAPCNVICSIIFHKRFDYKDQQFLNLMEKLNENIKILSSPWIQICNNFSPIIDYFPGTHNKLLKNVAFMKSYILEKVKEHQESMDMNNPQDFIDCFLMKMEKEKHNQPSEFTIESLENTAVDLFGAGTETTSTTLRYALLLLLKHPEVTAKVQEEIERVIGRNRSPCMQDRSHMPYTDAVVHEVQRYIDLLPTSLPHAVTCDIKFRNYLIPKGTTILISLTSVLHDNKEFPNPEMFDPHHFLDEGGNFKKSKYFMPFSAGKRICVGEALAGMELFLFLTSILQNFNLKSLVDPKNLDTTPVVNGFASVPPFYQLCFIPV
Chain of Cytochrome P450 3A4 (P08684 whole entry): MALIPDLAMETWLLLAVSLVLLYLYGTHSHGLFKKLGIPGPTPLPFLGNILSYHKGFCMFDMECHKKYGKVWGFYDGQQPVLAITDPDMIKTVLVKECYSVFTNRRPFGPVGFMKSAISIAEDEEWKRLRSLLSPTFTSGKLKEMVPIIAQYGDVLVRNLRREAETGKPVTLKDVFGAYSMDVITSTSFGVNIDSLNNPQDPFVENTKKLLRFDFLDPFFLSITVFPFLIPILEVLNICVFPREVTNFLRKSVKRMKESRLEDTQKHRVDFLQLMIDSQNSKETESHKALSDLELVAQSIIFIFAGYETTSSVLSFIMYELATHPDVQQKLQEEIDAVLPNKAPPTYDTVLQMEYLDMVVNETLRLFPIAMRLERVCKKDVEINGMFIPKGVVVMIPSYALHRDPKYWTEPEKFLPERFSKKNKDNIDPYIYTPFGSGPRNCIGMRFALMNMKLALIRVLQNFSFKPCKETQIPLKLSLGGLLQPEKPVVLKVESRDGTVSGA

Row | IC50 (Integrin alpha-4/beta-1) | also measured | Compound
1 | 9 nM | IC50 (Cytochrome P450 2C9): 18000 nM; microsomal CLint at 0.5 µM [1]: 38 µL/min/mg; microsomal CLint at 0.5 µM [2]: 14 µL/min/mg; microsomal CLint at 0.5 µM [3]: 4 µL/min/mg; IC50 (Cytochrome P450 1A2): > 100000 nM; IC50 (Cytochrome P450 3A4): 79000 nM; IC50 (Cytochrome P450 2D6): > 100000 nM | CC(C)c1nc2cccnc2n1-c1ccc(C[C@H](NC2=C(Br)C(=O)C23CCCCC3)C(=O)O)cc1
2 | 9 nM |  | CNc1ccc(-c2nc3cccnc3n2-c2ccc(C[C@H](NC3=C(Br)C(=O)C34CCCCC4)C(=O)O)cc2)cn1
3 | 126 nM |  | CC1(C)C(=O)C=C1N[C@@H](Cc1ccc(-n2c(-c3cccnc3)nc3cccnc32)cc1)C(=O)O
4 | 71 nM |  | O=C(O)[C@H](Cc1ccc(-n2c(-c3ccccc3)nc3cccnc32)cc1)NC1=C(Br)C(=O)C12CCCCC2
5 | 3 nM |  | O=C(O)[C@H](Cc1ccc(-n2c(-c3ccc(Cl)nc3)nc3cccnc32)cc1)NC1=C(Br)C(=O)C12CCCCC2
6 | 10 nM |  | O=C(O)[C@H](Cc1ccc(-n2c(C3COCCN3)nc3cccnc32)cc1)NC1=C(Br)C(=O)C12CCCCC2 (stereo partly specified)
7 | 3 nM |  | O=C(O)[C@H](Cc1ccc(-n2c(C3CCCCN3)nc3cccnc32)cc1)NC1=C(Br)C(=O)C12CCCCC2 (stereo partly specified)
8 | 3 nM | IC50 (Cytochrome P450 2C9): 10000 nM; microsomal CLint at 0.5 µM [1]: 48 µL/min/mg; microsomal CLint at 0.5 µM [2]: 11 µL/min/mg; microsomal CLint at 0.5 µM [3]: < 1 µL/min/mg; IC50 (Cytochrome P450 1A2): > 100000 nM; IC50 (Cytochrome P450 3A4): 62000 nM; IC50 (Cytochrome P450 2D6): > 100000 nM | O=C(O)[C@H](Cc1ccc(-n2c(-c3cccnc3)nc3cccnc32)cc1)NC1=C(Br)C(=O)C12CCCCC2
9 | 83 nM |  | O=C(O)[C@H](Cc1ccc(-n2c(-c3ccc(N4CCCCC4)nc3)nc3cccnc32)cc1)NC1=C(Br)C(=O)C12CCCCC2
10 | 14 nM |  | O=C(O)[C@H](Cc1ccc(-n2c(C3CCCC3)nc3cccnc32)cc1)NC1=C(Br)C(=O)C12CCCCC2
11 | 22 nM |  | O=C(O)[C@H](Cc1ccc(-n2c(C(F)(F)F)nc3cccnc32)cc1)NC1=C(Br)C(=O)C12CCCCC2
12 | 7 nM |  | O=C(O)[C@H](Cc1ccc(-n2c(-c3cccnc3)nc3cccnc32)cc1)NC1=C(Cl)C(=O)C12CCCCC2
13 | 8 nM |  | O=C(O)[C@H](Cc1ccc(-n2c(CC3CC3)nc3cccnc32)cc1)NC1=C(Br)C(=O)C12CCCCC2
14 | 11 nM |  | CSCCc1nc2cccnc2n1-c1ccc(C[C@H](NC2=C(Br)C(=O)C23CCCCC3)C(=O)O)cc1
15 | 2680 nM |  | O=C(O)[C@H](Cc1ccc(-n2c(-c3cccnc3)nc3cc(F)ccc32)cc1)NC1=C(Br)C(=O)C12CCCCC2
16 | 2 nM |  | CSC1=C(N[C@@H](Cc2ccc(-n3c(-c4cccnc4)nc4cccnc43)cc2)C(=O)O)C2(CCCCC2)C1=O
17 | 8 nM |  | O=C(O)[C@H](Cc1ccc(-n2c(-c3ccc(C(F)(F)F)nc3)nc3cccnc32)cc1)NC1=C(Br)C(=O)C12CCCCC2
18 | 6 nM |  | O=C(O)[C@H](Cc1ccc(-n2c(C3CCCNC3)nc3cccnc32)cc1)NC1=C(Br)C(=O)C12CCCCC2 (stereo partly specified)

Row | IC50 (Integrin alpha-4/beta-1) | also measured | Compound
19 | 95 nM |  | O=C(O)[C@H](Cc1ccc(-n2c(C3CC3)nc3cccnc32)cc1)NC1=C(Br)C(=O)C12CCCCC2
20 | 19 nM |  | CC1(C)C(=O)C(Cl)=C1N[C@@H](Cc1ccc(-n2c(-c3cccnc3)nc3cccnc32)cc1)C(=O)O
21 | 22 nM |  | CN(C)c1ccc(-c2nc3cccnc3n2-c2ccc(C[C@H](NC3=C(Br)C(=O)C34CCCCC4)C(=O)O)cc2)cn1
22 | 46 nM |  | CN(C)c1ccnc(-c2nc3cccnc3n2-c2ccc(C[C@H](NC3=C(Br)C(=O)C34CCCCC4)C(=O)O)cc2)c1
23 | 10 nM |  | N#CCc1nc2cccnc2n1-c1ccc(C[C@H](NC2=C(Br)C(=O)C23CCCCC3)C(=O)O)cc1
24 | 24 nM |  | O=C(O)[C@H](Cc1ccc(-n2c(-c3cccnc3)nc3cccnc32)cc1)NC1=CC(=O)C12CCCCC2
25 | 2 nM | IC50 (Cytochrome P450 2C9): 8000 nM; microsomal CLint at 0.5 µM [1]: 52 µL/min/mg; microsomal CLint at 0.5 µM [2]: 15 µL/min/mg; microsomal CLint at 0.5 µM [3]: 6 µL/min/mg; IC50 (Cytochrome P450 1A2): > 100000 nM; IC50 (Cytochrome P450 3A4): 10000 nM; IC50 (Cytochrome P450 2D6): > 100000 nM | O=C(O)[C@H](Cc1ccc(-n2c(C3(C(F)(F)F)CC3)nc3cccnc32)cc1)NC1=C(Br)C(=O)C12CCCCC2
26 | 13 nM |  | O=C(O)[C@H](Cc1ccc(-n2c(C3CCNCC3)nc3cccnc32)cc1)NC1=C(Br)C(=O)C12CCCCC2
27 | 570 nM |  | Cc1nc2cccnc2n1-c1ccc(C[C@H](NC2=C(Br)C(=O)C23CCCCC3)C(=O)O)cc1
28 | 504 nM |  | O=C(O)[C@H](Cc1ccc(-n2c(-c3cccnc3)nc3cnccc32)cc1)NC1=C(Cl)C(=O)C12CCCCC2
29 | 10 nM |  | CC1(C)C(=O)C(Br)=C1N[C@@H](Cc1ccc(-n2c(-c3cccnc3)nc3cccnc32)cc1)C(=O)O
30 | 236 nM |  | O=C(O)[C@H](Cc1ccc(-n2c(-c3cccnc3)nc3cnccc32)cc1)NC1=C(Br)C(=O)C12CCCCC2
31 | 2 nM |  | CC(C)SC1=C(N[C@@H](Cc2ccc(-n3c(-c4cccnc4)nc4cccnc43)cc2)C(=O)O)C2(CCCCC2)C1=O
32 | 11 nM |  | CC(C)Cc1nc2cccnc2n1-c1ccc(C[C@H](NC2=C(Br)C(=O)C23CCCCC3)C(=O)O)cc1
33 | 3 nM |  | CC(C)(C)c1nc2cccnc2n1-c1ccc(C[C@H](NC2=C(Br)C(=O)C23CCCCC3)C(=O)O)cc1
34 | 18 nM |  | O=C(O)[C@H](Cc1ccc(-n2c(C3CCC3)nc3cccnc32)cc1)NC1=C(Br)C(=O)C12CCCCC2
35 | 1620 nM |  | O=C(O)[C@H](Cc1ccc(-n2c(-c3cccnc3)nc3cnccc32)cc1)NC1=CC(=O)C12CCCCC2
